Ecoli WT expand = blocks growth of wild type E. coli BW25113; OD600 absorbance; AID 710; growth inhibition, % at 100 µM; 0.15% of 98,000 active;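 active = growth inhibition above about 50% at one test dose, limit read from the data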;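 note: growth measured after 20 h incubation at 37 °C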
PostGolgi yeast = growth inhibition of a yeast mutant, post-Golgi transport screen | post-Golgi transport phenotypic cell assay | inhibition, % at 10 µM | 0.9% of 98,000 active;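 note: yeast cells grown in 1536-well plates; yeast grown about 18 h at 30C before absorbance read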
Cav3 T inh = human Cav3.2 channel inhibition, primary screen; 4% of 100,000 active; B-score at 10 µM; AID 449739; O95180; Cav3.2-expressing cells, Fluo-4 calcium fluorescence FDSS; hits give low values;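 active = single-dose well whose peak fluorescence ratio is a statistical outlier from its plate by either plate-standardised score or position-corrected B-score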
Target sequence (O95180 whole entry, looked up): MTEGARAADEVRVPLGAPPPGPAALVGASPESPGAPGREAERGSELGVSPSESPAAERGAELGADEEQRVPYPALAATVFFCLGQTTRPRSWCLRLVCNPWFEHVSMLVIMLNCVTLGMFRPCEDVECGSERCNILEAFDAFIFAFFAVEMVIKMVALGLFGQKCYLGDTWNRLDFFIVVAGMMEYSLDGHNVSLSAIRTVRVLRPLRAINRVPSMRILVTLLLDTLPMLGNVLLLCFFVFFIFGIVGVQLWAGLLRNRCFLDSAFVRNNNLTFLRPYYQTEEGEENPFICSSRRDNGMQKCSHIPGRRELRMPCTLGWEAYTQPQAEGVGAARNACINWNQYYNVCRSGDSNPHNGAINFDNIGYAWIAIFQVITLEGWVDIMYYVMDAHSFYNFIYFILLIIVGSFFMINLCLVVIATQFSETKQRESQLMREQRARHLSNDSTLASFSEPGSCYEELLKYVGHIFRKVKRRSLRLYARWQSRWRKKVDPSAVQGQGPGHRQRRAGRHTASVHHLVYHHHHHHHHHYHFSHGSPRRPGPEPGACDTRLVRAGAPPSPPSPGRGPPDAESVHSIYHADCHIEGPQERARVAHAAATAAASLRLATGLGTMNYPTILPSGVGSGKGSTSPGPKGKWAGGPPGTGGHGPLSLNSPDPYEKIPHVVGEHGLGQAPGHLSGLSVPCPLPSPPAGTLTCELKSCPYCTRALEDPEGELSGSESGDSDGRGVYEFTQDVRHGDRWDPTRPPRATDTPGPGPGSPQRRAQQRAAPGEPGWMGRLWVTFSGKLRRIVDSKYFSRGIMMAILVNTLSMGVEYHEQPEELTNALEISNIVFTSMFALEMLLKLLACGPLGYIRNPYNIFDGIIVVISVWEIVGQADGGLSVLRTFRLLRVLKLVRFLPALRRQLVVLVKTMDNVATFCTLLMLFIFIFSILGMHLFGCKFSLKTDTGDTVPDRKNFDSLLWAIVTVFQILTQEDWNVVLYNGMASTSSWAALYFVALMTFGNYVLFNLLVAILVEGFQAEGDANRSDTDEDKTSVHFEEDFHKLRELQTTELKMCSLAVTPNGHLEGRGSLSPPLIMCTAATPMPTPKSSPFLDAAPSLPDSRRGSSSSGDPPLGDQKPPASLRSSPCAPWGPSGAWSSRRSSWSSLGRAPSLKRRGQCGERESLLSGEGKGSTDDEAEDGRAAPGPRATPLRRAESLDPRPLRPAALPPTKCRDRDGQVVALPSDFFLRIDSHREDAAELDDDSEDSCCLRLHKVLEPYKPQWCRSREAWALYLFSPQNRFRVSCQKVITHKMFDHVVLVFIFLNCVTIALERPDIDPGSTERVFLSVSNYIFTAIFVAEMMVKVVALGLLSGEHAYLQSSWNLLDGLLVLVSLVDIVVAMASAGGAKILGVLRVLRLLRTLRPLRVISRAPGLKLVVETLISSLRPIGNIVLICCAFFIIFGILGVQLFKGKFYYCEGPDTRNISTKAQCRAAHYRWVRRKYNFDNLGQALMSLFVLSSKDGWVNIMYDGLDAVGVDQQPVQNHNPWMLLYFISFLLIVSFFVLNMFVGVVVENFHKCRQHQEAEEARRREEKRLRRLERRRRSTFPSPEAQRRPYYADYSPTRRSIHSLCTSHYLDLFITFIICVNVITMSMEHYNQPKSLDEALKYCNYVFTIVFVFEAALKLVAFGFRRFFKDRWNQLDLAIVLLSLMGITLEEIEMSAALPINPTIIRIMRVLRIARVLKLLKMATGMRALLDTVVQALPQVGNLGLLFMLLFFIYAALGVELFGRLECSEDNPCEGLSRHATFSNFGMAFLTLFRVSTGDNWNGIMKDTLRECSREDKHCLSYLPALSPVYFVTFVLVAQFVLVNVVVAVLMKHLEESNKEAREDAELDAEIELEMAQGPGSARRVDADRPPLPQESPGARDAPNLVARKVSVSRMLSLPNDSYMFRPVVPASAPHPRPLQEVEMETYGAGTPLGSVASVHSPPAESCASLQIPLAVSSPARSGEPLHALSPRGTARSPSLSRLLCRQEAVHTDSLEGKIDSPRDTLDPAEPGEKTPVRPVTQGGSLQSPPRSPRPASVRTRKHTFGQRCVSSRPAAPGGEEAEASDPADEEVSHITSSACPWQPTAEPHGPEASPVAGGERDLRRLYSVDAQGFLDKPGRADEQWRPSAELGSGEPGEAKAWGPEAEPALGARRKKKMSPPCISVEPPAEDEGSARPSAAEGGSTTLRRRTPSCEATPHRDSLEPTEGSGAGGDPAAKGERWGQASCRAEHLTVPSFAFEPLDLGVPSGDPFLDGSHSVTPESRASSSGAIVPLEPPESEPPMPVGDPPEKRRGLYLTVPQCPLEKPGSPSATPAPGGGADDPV
tolC growth inh = blocks growth of E. coli BW25113 tolC mutant. growth inhibition, % at 10 µM (by protocol). OD615. AID 573. 2.2% of 65,000 active;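 active = growth inhibition at or above a cutoff equal to the mean over every tested compound plus 3 SD, cut at about 60% in these data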;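 note: growth measured after 20 h incubation at 37 °C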
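System: E. coli ΔtolC::kan strain BW25113; Buffer or medium: LB broth supplemented with 50 µg/mL kanamycin; Compound: 10 µM final, single dose; Incubation: bacterial growth with compound for 20 h at 37 °C; Signal: A615 absorbance measurement; Evaluation: growth inhibition in percent.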
PostGolgi ctrl = growth of the yeast control strain, post-Golgi counter-screen | inhibition, % at 10 µM | 5% of 98,000 active | AID 738 | efflux-deficient yeast background strain, growth absorbance A615, 16 h
Starred values were filed as active, the others as inactive. Compounds with a hit are over-represented: about 8.4% of the library has one in this group of screens. Cut-off read from the data, not from the text of the source, unless noted: active = inhibition above about 30%; inactive = the rest.

What do the screens show for `O=C(COc1cccc2cccnc12)N1CCc2ccccc2C1`?
Ecoli WT expand: 11; PostGolgi yeast: -3; Cav3 T inh: 0.33; tolC growth inh: 9; PostGolgi ctrl: -3

How did Cc1cc2nc3c(nc2cc1C)C1(C(=O)O)CCC3(C)C1(C)C (configuration not stated) do in these assays?
Ecoli WT expand: -2; PostGolgi yeast: -7; Cav3 T inh: -0.13; tolC growth inh: -11; PostGolgi ctrl: 32*

What do the screens show for `COc1cccc(OCC(=O)N(Cc2nc(-c3ccc(Cl)cc3)no2)C(C)C)c1`?
Ecoli WT expand: -5; PostGolgi yeast: 10; Cav3 T inh: -2.6; tolC growth inh: 63*; PostGolgi ctrl: 54*

How did O=c1c2ccccc2nc(CSc2ncnc3nc[nH]c23)n1-c1cccc(C(F)(F)F)c1 do in these assays?
Ecoli WT expand: -5; PostGolgi yeast: -1; Cav3 T inh: 2.2; PostGolgi ctrl: 6

What do the screens show for `O=C(CCn1c(=S)[nH]c2ccccc2c1=O)NCC1CCCO1` (configuration not stated)?
Ecoli WT expand: 0; PostGolgi yeast: 8; Cav3 T inh: -4.5*; tolC growth inh: 2; PostGolgi ctrl: 0

How did COC(=O)c1c(C)oc2ccc(N(C(=O)c3ccncc3)S(=O)(=O)c3ccccc3)cc12 do in these assays?
Ecoli WT expand: 0; PostGolgi yeast: 0; Cav3 T inh: -4.1*; PostGolgi ctrl: 16

What do the screens show for `COc1ccc(S(=O)(=O)NCCc2csc(-c3cccnc3)n2)cc1`?
Ecoli WT expand: 2; PostGolgi yeast: 5; Cav3 T inh: 1; PostGolgi ctrl: 22

How did CCOc1ccccc1C1C(C(=O)OC)=C(N)OC2=C1C(=O)CCC2 (configuration not stated) do in these assays?
Ecoli WT expand: 2; PostGolgi yeast: -3; Cav3 T inh: -1.7; tolC growth inh: -14; PostGolgi ctrl: 8

Results for O=C(CN1CCN(CC(=O)Nc2ccccc2Cl)CC1)Nc1ccc2c(c1)OCCO2 ?
Ecoli WT expand: 2; PostGolgi yeast: -1; Cav3 T inh: -0.22; tolC growth inh: 14; PostGolgi ctrl: -3

What do the screens show for `COc1cccc(/C=N/n2c(C)c3c(C)nnc(C)c3c2C)c1O`?
tolC growth inh: -5

Results for Cc1onc(-c2ccccc2)c1C(=O)Nc1nc2c(s1)CCCC2 ?
Ecoli WT expand: -3; PostGolgi yeast: -8; Cav3 T inh: 0.059; tolC growth inh: 30; PostGolgi ctrl: 34*

Results for CC1CCCCN1C(=O)CSc1nc(N)cc(=O)[nH]1 (configuration not stated) ?
Ecoli WT expand: 1; PostGolgi yeast: 3; Cav3 T inh: -0.066; PostGolgi ctrl: 30*

What do the screens show for `O=C(CSc1nc(-c2ccc(F)cc2)cs1)N1CCN(C(=O)c2ccco2)CC1`?
Ecoli WT expand: -1; PostGolgi yeast: 21; Cav3 T inh: -1.2; tolC growth inh: 7; PostGolgi ctrl: 3

What do the screens show for `O=C(CSc1nnc(Cc2cccs2)n1C1CCCCC1)N1CCCc2ccccc21`?
Ecoli WT expand: -7; PostGolgi yeast: 6; Cav3 T inh: -7.2*; tolC growth inh: 12; PostGolgi ctrl: 11

What do the screens show for `CC(C)N(Cc1nc(-c2ccccc2)no1)C(=O)COc1ccccc1`?
Ecoli WT expand: 2; PostGolgi yeast: 0; Cav3 T inh: -1.9; tolC growth inh: 5; PostGolgi ctrl: 12

Results for CCc1cc2c(=O)n(Cc3ccco3)c(SCC(=O)N3CCCc4ccccc43)nc2s1 ?
Ecoli WT expand: -17; PostGolgi yeast: 19; Cav3 T inh: -5.3*; tolC growth inh: 14; PostGolgi ctrl: 18

What do the screens show for `Cc1sc(NC(=O)c2ccco2)c(CN2CCC(C)CC2)c1C`?
Ecoli WT expand: -3; PostGolgi yeast: 0; Cav3 T inh: -5.2*; PostGolgi ctrl: 1

What do the screens show for `COc1ccc(NC(=O)C2CCCN2S(=O)(=O)c2cccc3cccnc23)c(OC)c1` (configuration not stated)?
Ecoli WT expand: 3; PostGolgi yeast: 97*; Cav3 T inh: 0.71; tolC growth inh: 4; PostGolgi ctrl: 95*

How did Cc1cnc(NC(=O)CSc2nnc(-c3cccs3)n2C)s1 do in these assays?
Ecoli WT expand: 1; PostGolgi yeast: -8; Cav3 T inh: 0.49; tolC growth inh: 9; PostGolgi ctrl: -10

How did Cc1c(NC(=O)c2ccc(Br)o2)cccc1C(=O)O do in these assays?
Ecoli WT expand: 2; PostGolgi yeast: 1; Cav3 T inh: 2; PostGolgi ctrl: -3

How did COC(=O)C1=C(C(=O)OC)[C@@H]2Nc3ccccc3[C@@]23C[C@@H](C(=O)OC)N(C(=O)COCc2ccccc2)C3=N1 do in these assays?
Cav3 T inh: -2.4

How did O=C(C1CC1)N1CCc2cc(S(=O)(=O)NCCC3=CCCCC3)ccc21 do in these assays?
Ecoli WT expand: 8; PostGolgi yeast: -3; Cav3 T inh: -1.6; tolC growth inh: 74*; PostGolgi ctrl: 36*

Results for COc1ccccc1N1CCN(C(=O)CCNS(=O)(=O)c2ccc(Br)s2)CC1 ?
Ecoli WT expand: -6; PostGolgi yeast: 10; Cav3 T inh: -4.7*; tolC growth inh: 33; PostGolgi ctrl: 14

What do the screens show for `O=C(C1Cc2ccccc2CN1S(=O)(=O)c1cccs1)N1CCCCC1` (configuration not stated)?
Ecoli WT expand: -2; PostGolgi yeast: 8; Cav3 T inh: 0.21; tolC growth inh: 12; PostGolgi ctrl: 7

How did COC(=O)CCN(C(=O)C12CC3CC(CC(C3)C1)C2)c1ccccn1 do in these assays?
Ecoli WT expand: -3; PostGolgi yeast: 17; Cav3 T inh: 0.6; PostGolgi ctrl: 1

What do the screens show for `Cc1nc2c3ccccc3nc(SCC(=O)N3CC(C)CC(C)C3)n2n1` (configuration not stated)?
Ecoli WT expand: 0; PostGolgi yeast: 0; PostGolgi ctrl: 32*

Results for Cc1ccccc1Cn1nc(C)c(NC(=O)c2noc3c2CC(C(C)(C)C)CC3)c1C (configuration not stated) ?
Ecoli WT expand: 1; PostGolgi yeast: 4; Cav3 T inh: -4.7*; tolC growth inh: 74*; PostGolgi ctrl: 17

Results for Cc1c(-n2c(SCC(=O)O)nnc2-c2ccccc2Cl)c(=O)n(-c2ccccc2)n1C ?
Ecoli WT expand: -1; PostGolgi yeast: 1; tolC growth inh: -12; PostGolgi ctrl: 1

Results for Cc1ccc(-n2ncc3c(NCc4ccc5c(c4)OCO5)ncnc32)c(C)c1 ?
Ecoli WT expand: -19; PostGolgi yeast: 4; Cav3 T inh: -3.1; tolC growth inh: 4; PostGolgi ctrl: 38*

How did CC1=CC(C)(C)N2C(=O)C3(N=C(N)NC(Nc4ccccc4)=N3)c3cc(C)cc1c32 (configuration not stated) do in these assays?
Ecoli WT expand: -1; PostGolgi yeast: 7; Cav3 T inh: -3.7*; tolC growth inh: 58; PostGolgi ctrl: 20

Results for Cc1ccccc1-c1ccc(C(=O)Nc2cccc(F)c2)o1 ?
Cav3 T inh: -2.1

Results for CCN(CC)c1ccc(NC(=O)C2CCCN(S(=O)(=O)c3cnc[nH]3)C2)c(C)c1 (configuration not stated) ?
Ecoli WT expand: 8; PostGolgi yeast: -8; Cav3 T inh: 0.53; tolC growth inh: -5; PostGolgi ctrl: 15

Results for CCOC(=O)c1c(NC(=O)c2csc(C)c2)sc(C(C)=O)c1C ?
tolC growth inh: -13
